In ChEMBL document CHEMBL1143061, “Synthesis and antifungal activities of 5-(3,4,5-trimethoxyphenyl)-2-sulfonyl-1,3,4-thiadiazole and 5-(3,4,5-trimethoxyphenyl)-2-sulfonyl-1,3,4-oxadiazole derivatives” (Bioorg Med Chem, 2007):
In brackets after ≈: the same amount, converted by molar mass.

Experiments:
Botrytis cinerea [1] = assay: Antifungal activity against Botrytis cinerea at 50 ug/mL; assay type: functional
Sclerotinia sclerotiorum [2] = assay: Antifungal activity against Sclerotinia sclerotiorum at 50 ug/mL; assay type: functional
Fusarium graminearum [3] = assay: Antifungal activity against Gibberella zeae at 50 ug/mL; assay type: functional
Fusarium oxysporum = assay: Growth inhibition of Fusarium oxysporum; assay type: functional, organism-based
Summary of the method: (§1)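 In vitro inhibition of mycelial growth, with hymexazol as the reference fungicide. The EC50, the concentration that inhibits growth by 50%, was read from a dose–response curve. Results come from three separate experiments, each run in triplicate.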

Rhizoctonia solani = assay: Growth inhibition of Rhizoctonia solani; assay type: functional, organism-based; summary of the method: as §1
Botrytis cinerea [4] = assay: Antifungal activity against Botrytis cinerea; assay type: functional, organism-based
[5] = system: Colletotrichum gloeosporioides; assay: Growth inhibition of Colletotrichum gloeosporioides; assay type: functional, organism-based
Cytospora = assay: Growth inhibition of Cytospora mandshurica; assay type: functional
Sclerotinia sclerotiorum [6] = assay: Antifungal activity against Sclerotinia sclerotiorum; assay type: functional, organism-based
Pyricularia oryzae = assay: Growth inhibition of Pyricularia oryzae; assay type: functional, organism-based
Fusarium graminearum [7] = assay: Antifungal activity against Gibberella zeae; assay type: functional, organism-based
Summary of the method: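 In vitro inhibition of fungal mycelial growth. EC50 read from the dose–response curve. Three separate experiments, each in triplicate. Hymexazol was the standard reference.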

Pyricularia grisea = assay: Growth inhibition of Pyricularia grisea; assay type: functional, organism-based
Phytophthora infestans = assay: Growth inhibition of Phytophthora infestans; assay type: functional, organism-based

For `CCOC(=O)CS(=O)(=O)c1nnc(-c2cc(OC)c(OC)c(OC)c2)o1`, the inhibition at 50 µg/mL (Botrytis cinerea [1]) was 81.9%, the inhibition at 50 µg/mL (Sclerotinia sclerotiorum [2]) was 79.9% and the inhibition at 50 µg/mL (Fusarium graminearum [3]) was 52%.

`Cc1cc(O)no1` [HYMEXAZOL] gave an inhibition at 50 µg/mL (Botrytis cinerea [1]) of 75.4%, an EC50 (Fusarium oxysporum) of 29.1 µg/mL (≈ 294 µM) and an inhibition at 50 µg/mL (Sclerotinia sclerotiorum [2]) of 77.5%. It also gave an EC50 (Rhizoctonia solani) of 52.1 µg/mL (≈ 526 µM) and an inhibition at 50 µg/mL (Fusarium graminearum [3]) of 52.9%.

For `COc1cc(-c2nnc(S(=O)(=O)Cc3ccc(Cl)nc3)o2)cc(OC)c1OC`, the inhibition at 50 µg/mL (Botrytis cinerea [1]) was 60.3%, the inhibition at 50 µg/mL (Sclerotinia sclerotiorum [2]) was 67.9% and the inhibition at 50 µg/mL (Fusarium graminearum [3]) was 38.9%.

In the case of `COc1cc(-c2nnc(S(=O)(=O)Cc3ccccc3)o2)cc(OC)c1OC`, the inhibition at 50 µg/mL (Botrytis cinerea [1]) is reported as 67.3%, the inhibition at 50 µg/mL (Sclerotinia sclerotiorum [2]) is reported as 71.2% and the inhibition at 50 µg/mL (Fusarium graminearum [3]) is reported as 54.9%.

For `CCCS(=O)(=O)c1nnc(-c2cc(OC)c(OC)c(OC)c2)o1`, the inhibition at 50 µg/mL (Botrytis cinerea [1]) was 59.4%, the inhibition at 50 µg/mL (Sclerotinia sclerotiorum [2]) was 64% and the inhibition at 50 µg/mL (Fusarium graminearum [3]) was 59%.

With `COc1cc(-c2nnc(S(=O)(=O)Cc3ccc([N+](=O)[O-])cc3)o2)cc(OC)c1OC` the inhibition at 50 µg/mL (Botrytis cinerea [1]) was 76.8%, the inhibition at 50 µg/mL (Sclerotinia sclerotiorum [2]) was 62.2% and the inhibition at 50 µg/mL (Fusarium graminearum [3]) was 42.1%.

In the case of `COc1cc(-c2nnc(S(=O)(=O)Cc3ccc(Cl)nc3)s2)cc(OC)c1OC`, the inhibition at 50 µg/mL (Botrytis cinerea [1]) is reported as 25.9%, the inhibition at 50 µg/mL (Sclerotinia sclerotiorum [2]) is reported as 21.3% and the inhibition at 50 µg/mL (Fusarium graminearum [3]) is reported as -1.1%.

`COc1cc(-c2nnc(S(=O)(=O)Cc3ccccc3F)o2)cc(OC)c1OC` showed an inhibition at 50 µg/mL (Botrytis cinerea [1]) of 52.3%, an inhibition at 50 µg/mL (Sclerotinia sclerotiorum [2]) of 33.4% and an inhibition at 50 µg/mL (Fusarium graminearum [3]) of 18.2%.

`CCCS(=O)(=O)c1nnc(-c2cc(OC)c(OC)c(OC)c2)s1` gave an inhibition at 50 µg/mL (Botrytis cinerea [1]) of 33.5%, an inhibition at 50 µg/mL (Sclerotinia sclerotiorum [2]) of 38.1% and an inhibition at 50 µg/mL (Fusarium graminearum [3]) of 13.5%.

Work on `COc1cc(-c2nnc(S(=O)(=O)Cc3cccc(F)c3)o2)cc(OC)c1OC` yielded an inhibition at 50 µg/mL (Botrytis cinerea [1]) of 35.8%, an inhibition at 50 µg/mL (Sclerotinia sclerotiorum [2]) of 38.3% and an inhibition at 50 µg/mL (Fusarium graminearum [3]) of 9.3%.

With `COc1cc(-c2nnc(S(=O)(=O)Cc3ccccc3)s2)cc(OC)c1OC` the inhibition at 50 µg/mL (Botrytis cinerea [1]) was 27.5%, the inhibition at 50 µg/mL (Sclerotinia sclerotiorum [2]) was 22.9% and the inhibition at 50 µg/mL (Fusarium graminearum [3]) was 8.3%.

`CCOC(=O)CS(=O)(=O)c1nnc(-c2cc(OC)c(OC)c(OC)c2)s1` was tested, and the inhibition at 50 µg/mL (Botrytis cinerea [1]) was 49.7%, the inhibition at 50 µg/mL (Sclerotinia sclerotiorum [2]) was 49.4% and the inhibition at 50 µg/mL (Fusarium graminearum [3]) was 21.1%.

With `CCS(=O)(=O)c1nnc(-c2cc(OC)c(OC)c(OC)c2)o1` the EC50 (Botrytis cinerea [4]) was 2.9 µg/mL (≈ 8.83 µM), the inhibition at 50 µg/mL (Botrytis cinerea [1]) was 100% and the EC50 [5] was 26.3 µg/mL (≈ 80.1 µM). For the same compound, the EC50 (Cytospora) was 20.5 µg/mL (≈ 62.4 µM), the EC50 (Fusarium oxysporum) was 18 µg/mL (≈ 54.8 µM) and the inhibition at 50 µg/mL (Sclerotinia sclerotiorum [2]) was 100%. For the same compound, the EC50 (Sclerotinia sclerotiorum [6]) was 4.3 µg/mL (≈ 13.1 µM) and the EC50 (Rhizoctonia solani) was 45.6 µg/mL (≈ 139 µM).

With `C=CCS(=O)(=O)c1nnc(-c2cc(OC)c(OC)c(OC)c2)o1` the inhibition at 50 µg/mL (Botrytis cinerea [1]) was 40.9%, the inhibition at 50 µg/mL (Sclerotinia sclerotiorum [2]) was 40.9% and the inhibition at 50 µg/mL (Fusarium graminearum [3]) was 26.4%.

`COc1cc(-c2nnc(S(=O)(=O)Cc3ccc(F)cc3)o2)cc(OC)c1OC` showed an inhibition at 50 µg/mL (Botrytis cinerea [1]) of 41.6%, an inhibition at 50 µg/mL (Sclerotinia sclerotiorum [2]) of 62.7% and an inhibition at 50 µg/mL (Fusarium graminearum [3]) of 28.1%.

Compound `COc1cccc(CS(=O)(=O)c2nnc(-c3cc(OC)c(OC)c(OC)c3)s2)c1` has an inhibition at 50 µg/mL (Botrytis cinerea [1]) of 53.4%, an inhibition at 50 µg/mL (Sclerotinia sclerotiorum [2]) of 74.5% and an inhibition at 50 µg/mL (Fusarium graminearum [3]) of 43.2%.

Compound `COc1cc(-c2nnc(S(C)(=O)=O)o2)cc(OC)c1OC` has an EC50 (Botrytis cinerea [4]) of 11.7 µg/mL (≈ 37.2 µM), an inhibition at 50 µg/mL (Botrytis cinerea [1]) of 100% and an EC50 [5] of 21.8 µg/mL (≈ 69.4 µM). The EC50 (Cytospora) was 80.5 µg/mL (≈ 256 µM), the EC50 (Fusarium oxysporum) was 24.5 µg/mL (≈ 77.9 µM) and the EC50 (Pyricularia oryzae) was 90.7 µg/mL (≈ 289 µM). For the same compound, the EC50 (Fusarium graminearum [7]) was 28.8 µg/mL (≈ 91.6 µM), the inhibition at 50 µg/mL (Sclerotinia sclerotiorum [2]) was 100% and the EC50 (Sclerotinia sclerotiorum [6]) was 12.5 µg/mL (≈ 39.8 µM). For the same compound, the EC50 (Rhizoctonia solani) was 93.3 µg/mL (≈ 297 µM), the inhibition at 50 µg/mL (Fusarium graminearum [3]) was 55.8% and the EC50 (Pyricularia grisea) was 30.8 µg/mL (≈ 98 µM). It also gave an EC50 (Phytophthora infestans) of 83.2 µg/mL (≈ 265 µM).

With `COc1cccc(CS(=O)(=O)c2nnc(-c3cc(OC)c(OC)c(OC)c3)o2)c1` the inhibition at 50 µg/mL (Botrytis cinerea [1]) was 38.1%, the inhibition at 50 µg/mL (Sclerotinia sclerotiorum [2]) was 40.6% and the inhibition at 50 µg/mL (Fusarium graminearum [3]) was 5.7%.

For `COc1cc(-c2nnc(S(=O)(=O)Cc3ccccc3Cl)o2)cc(OC)c1OC`, the inhibition at 50 µg/mL (Botrytis cinerea [1]) was 26.1%, the inhibition at 50 µg/mL (Sclerotinia sclerotiorum [2]) was 39.6% and the inhibition at 50 µg/mL (Fusarium graminearum [3]) was 11.9%.

Compound `COc1ccccc1CS(=O)(=O)c1nnc(-c2cc(OC)c(OC)c(OC)c2)o1` has an inhibition at 50 µg/mL (Botrytis cinerea [1]) of 42.3%, an inhibition at 50 µg/mL (Sclerotinia sclerotiorum [2]) of 37.2% and an inhibition at 50 µg/mL (Fusarium graminearum [3]) of 23.7%.

For `COc1cc(-c2nnc(S(C)(=O)=O)s2)cc(OC)c1OC`, the inhibition at 50 µg/mL (Botrytis cinerea [1]) was 27.1%, the inhibition at 50 µg/mL (Sclerotinia sclerotiorum [2]) was 40.7% and the inhibition at 50 µg/mL (Fusarium graminearum [3]) was 11.6%.

Compound `C=CCS(=O)(=O)c1nnc(-c2cc(OC)c(OC)c(OC)c2)s1` has an inhibition at 50 µg/mL (Botrytis cinerea [1]) of 47.3%, an inhibition at 50 µg/mL (Sclerotinia sclerotiorum [2]) of 40.5% and an inhibition at 50 µg/mL (Fusarium graminearum [3]) of 14%.

With `COc1cc(-c2nnc(S(=O)(=O)Cc3cccc([N+](=O)[O-])c3)o2)cc(OC)c1OC` the inhibition at 50 µg/mL (Botrytis cinerea [1]) was 40.7%, the inhibition at 50 µg/mL (Sclerotinia sclerotiorum [2]) was 38.3% and the inhibition at 50 µg/mL (Fusarium graminearum [3]) was 11.8%.

`COc1cc(-c2nnc(S(=O)(=O)Cc3ccc(Cl)cc3)o2)cc(OC)c1OC` showed an inhibition at 50 µg/mL (Botrytis cinerea [1]) of 30.8%, an inhibition at 50 µg/mL (Sclerotinia sclerotiorum [2]) of 35.5% and an inhibition at 50 µg/mL (Fusarium graminearum [3]) of 23.3%.

Work on `COc1cc(-c2nnc(S(=O)(=O)Cc3ccc(Cl)cc3)s2)cc(OC)c1OC` yielded an inhibition at 50 µg/mL (Botrytis cinerea [1]) of 20.8%, an inhibition at 50 µg/mL (Sclerotinia sclerotiorum [2]) of 20.3% and an inhibition at 50 µg/mL (Fusarium graminearum [3]) of 5.5%.

`COc1ccc(CS(=O)(=O)c2nnc(-c3cc(OC)c(OC)c(OC)c3)o2)cc1` showed an inhibition at 50 µg/mL (Botrytis cinerea [1]) of 58.5%, an inhibition at 50 µg/mL (Sclerotinia sclerotiorum [2]) of 58.5% and an inhibition at 50 µg/mL (Fusarium graminearum [3]) of 33.9%.

Compound `COc1cc(-c2nnc(S(=O)(=O)Cc3ccc([N+](=O)[O-])cc3)s2)cc(OC)c1OC` has an inhibition at 50 µg/mL (Botrytis cinerea [1]) of 30.3%, an inhibition at 50 µg/mL (Sclerotinia sclerotiorum [2]) of 20% and an inhibition at 50 µg/mL (Fusarium graminearum [3]) of -1.8%.
